Experimental findings from ChEMBL document CHEMBL1909505, “Leonurine-cysteine analog conjugates as a new class of multifunctional anti-myocardial ischemia agent” (Eur J Med Chem, 2011) are described below.

The species entered for experiment [1] is Rattus norvegicus. In words: Cardioprotective activity against hypoxia-induced Sprague-Dawley NRVM damage assessed as increased cell viability at 0.1 uM treated 12 hrs before hypoxia challenge measured after 5 hrs by MTT assay. The experiment is classed as functional. Summed up: (§1)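 Myocytes seeded at 1×10^5 cells/mL and cultured 72 h at 37 °C in 5% CO2, pretreated 12 h, then exposed to hypoxic solution. MTT added for 4 h, formazan dissolved in DMSO, absorbance read at 570 nm. Viability given as percent of normoxic control, taken as 100%.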
A general note: Tetrazolium dyes change colour on reduction, which living cells bring about.

The nature of experiment [2]: Cardioprotective activity against hypoxia-induced Sprague-Dawley NRVM damage assessed as inhibition of LDH release at 0.1 uM treated 12 hrs before hypoxia challenge measured after 5 hrs. The experiment is classed as functional. The note with it: Rattus norvegicus. Background: LDH leaks from cells whose membrane has failed.
Experiment [3] is described as follows: Cardioprotective activity against hypoxia-induced Sprague-Dawley NRVM damage assessed as increase in hydrogen sulfide level at 0.1 uM treated 12 hrs before hypoxia challenge measured after 5 hrs. The experiment is classed as functional. The conditions noted are these: Rattus norvegicus.
For experiment [4], the species on record is Rattus norvegicus. As to the kind of experiment: Cardioprotective activity against hypoxia-induced Sprague-Dawley NRVM damage assessed as increased cell viability at 0.1 umol/L treated 12 hrs before hypoxia challenge measured after 5 hrs by MTT assay. The experiment is classed as functional. The method, boiled down:
as §1

A short description of experiment [5]: Cardioprotective activity against hypoxia-induced Sprague-Dawley NRVM damage assessed as inhibition of LDH release treated 12 hrs before hypoxia challenge measured after 5 hrs. The experiment is classed as functional. The conditions noted are these: Rattus norvegicus.
Experiment [6] in a line: Cardioprotective activity against hypoxia-induced Sprague-Dawley NRVM damage assessed as increase in hydrogen sulfide level treated 12 hrs before hypoxia challenge measured after 5 hrs. The experiment is classed as functional. The note with it: Rattus norvegicus. The method, boiled down: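 H2S in culture medium: 0.5 mL supernatant mixed with 0.25 mL 1% zinc acetate, then 0.25 mL 10% TCA to remove protein, centrifuged 12,000 g for 10 min at 4 °C. Absorbance read at 670 nm in duplicate against a same-day NaHS calibration curve. Cells pretreated 12 h before hypoxia; three or six samples.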

Experiment [7] in a line: Cardioprotective activity against hypoxia-induced Sprague-Dawley NRVM damage assessed as decrease in ROS level treated 12 hrs before hypoxia challenge measured after 5 hrs […]. The note with it: Rattus norvegicus. The experiment is classed as functional. The method, boiled down:
(§2)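 Kit assays per the manufacturer for ROS level and catalase activity in hypoxic myocytes pretreated 12 h. Means ± S.E.M. from three samples; t-test versus the model group.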

The species named for experiment [8] is Rattus norvegicus. As to the kind of experiment: Cardioprotective activity against hypoxia-induced Sprague-Dawley NRVM damage assessed as decrease in MDA level treated 12 hrs before hypoxia challenge measured after 5 hrs […]. The experiment is classed as functional.
Experiment [9] is described as follows: Cardioprotective activity against hypoxia-induced Sprague-Dawley NRVM damage assessed as increase in SOD activity treated 12 hrs before hypoxia challenge measured after 5 hrs […]. The experiment is classed as functional. The conditions noted are these: Rattus norvegicus.
The nature of experiment [10]: Cardioprotective activity against hypoxia-induced Sprague-Dawley NRVM damage assessed as increase in CAT activity treated 12 hrs before hypoxia challenge measured after 5 hrs […]. The experiment is classed as functional. The note with it: Rattus norvegicus. The method, boiled down: as §2
Experiment [11] can be described thus: Antiapoptotic activity against hypoxia-induced Sprague-Dawley NRVM assessed as decrease in nuclei-shrunk treated 12 hrs before hypoxia challenge measured after 5 hrs using Hoechst 33258 staining-based by fluorescence microscopy. The experiment is classed as functional. The note with it: Rattus norvegicus. The method, boiled down: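 After 12 h pretreatment and hypoxia, myocytes were stained with Hoechst 33258 and photographed under fluorescence (×400). Each image is representative of three independent observations.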

A short description of experiment [12]: Antiapoptotic activity against hypoxia-induced Sprague-Dawley NRVM assessed as decrease in nuclear condensation treated 12 hrs before hypoxia challenge measured after 5 hrs by transmission electron microscopy. The experiment is classed as functional. The note with it: Rattus norvegicus. Summed up: (§3)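 Neonatal rat ventricular myocytes cultured 72 h (DMEM, 10% FBS, 5-bromodeoxyuridine), pretreated 12 h, then put in hypoxic solution. Cells fixed 2 h in 2.5% glutaraldehyde in PBS, post-fixed 1 h in 1% osmium tetroxide, dehydrated through graded ethanol, embedded in Epon 812, and examined by transmission electron microscopy (×11000). Compared with normoxic and hypoxic untreated groups.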

Experiment [13] is described as follows: Antiapoptotic activity against hypoxia-induced Sprague-Dawley NRVM assessed as decrease in nucleus aggregation treated 12 hrs before hypoxia challenge measured after 5 hrs by transmission electron microscopy. The conditions noted are these: Rattus norvegicus. The experiment is classed as functional. The method, boiled down:
as §3

The nature of experiment [14]: Antiapoptotic activity against hypoxia-induced Sprague-Dawley NRVM assessed as increase in myofilaments integrity preservation treated 12 hrs before hypoxia challenge measured after 5 hrs by transmission electron microscopy. The experiment is classed as functional. The note with it: Rattus norvegicus. The method, boiled down:
as §3

The nature of experiment [15]: Antiapoptotic activity against hypoxia-induced Sprague-Dawley NRVM assessed as appearance of distinct sarcomeres treated 12 hrs before hypoxia challenge measured after 5 hrs by transmission electron microscopy. The experiment is classed as functional. The conditions noted are these: Rattus norvegicus. The method, boiled down: as §3
A short description of experiment [16]: Antiapoptotic activity against hypoxia-induced Sprague-Dawley NRVM assessed as decrease in apoptotic cells treated 12 hrs before hypoxia challenge measured after 5 hrs by AnnexinV-FITC/PI staining-based flow cytometric analysis. The experiment is classed as functional, cell-based. The note with it: Rattus norvegicus. Summed up:
(§4)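 Cardiomyocytes pretreated 12 h before hypoxia. Annexin V-FITC/PI staining done with a kit per the manufacturer, then read by flow cytometry to separate apoptotic from necrotic cells. Means ± S.E.M. from three samples; two-tailed Student's t-test versus the model group.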
Background: A flow cytometer gives signals particle by particle.

Experiment [17] is described as follows: Antiapoptotic activity against hypoxia-induced Sprague-Dawley NRVM assessed as inhibition of cell necrosis treated 12 hrs before hypoxia challenge measured after 5 hrs by AnnexinV-FITC/PI staining-based flow cytometric analysis. The experiment is classed as functional. The conditions noted are these: Rattus norvegicus. The method, boiled down:
as §4

The nature of experiment [18]: Antiapoptotic activity against hypoxia-induced Sprague-Dawley NRVM assessed as increase in bcl-2 expression treated 12 hrs before hypoxia challenge measured after 5 hrs by RT-PCR analysis relative to control. The experiment is classed as functional. The note with it: Rattus norvegicus.
The nature of experiment [19]: Antiapoptotic activity against hypoxia-induced Sprague-Dawley NRVM assessed as decrease in bax expression treated 12 hrs before hypoxia challenge measured after 5 hrs by RT-PCR analysis relative to control. The note with it: Rattus norvegicus. The experiment is classed as functional.
The nature of experiment [20]: Antiapoptotic activity against hypoxia-induced Sprague-Dawley NRVM assessed as increase in Bcl2 to Bax mRNA expression ratio treated 12 hrs before hypoxia challenge measured after 5 hrs by RT-PCR analysis relative to control. The experiment is classed as functional. The note with it: Rattus norvegicus.
A short description of experiment [21]: Down regulation of caspase-3 expression in hypoxia-induced Sprague-Dawley NRVM treated 12 hrs before hypoxia challenge measured after 5 hrs by RT-PCR down analysis relative to control. The experiment is classed as functional. The conditions noted are these: Rattus norvegicus.
The nature of experiment [22]: Antiapoptotic activity against hypoxia-induced Sprague-Dawley NRVM assessed as decrease in cleaved-caspase-3 to procaspase-3 ratio treated 12 hrs before hypoxia challenge measured after 5 hrs by Western blot analysis relative to control. The conditions noted are these: Rattus norvegicus.

Activity calls are given as the source filed them. The rule behind the calls is not given here.

Take `C#CCSC[C@H](N)C(=O)O`: the outcome in experiment [1] and in experiment [3] was Active. For the same compound, the inhibition entry in experiment [2] was “Active”.
Turning to `C=CCSC[C@H](N)C(=O)Oc1c(OC)cc(C(=O)OCCCCNC(=N)N)cc1OC`, the result in experiment [4] and in [6] was Active. Also, the inhibition result in experiment [5] was “Active”.
For the compound `COc1cc(C(=O)OCCCCNC(=N)N)cc(OC)c1O`, the outcome in [1] and in experiment [3] was Active. Further, the inhibition result in [2] was “Active”.
`C#CCSC[C@H](N)C(=O)Oc1c(OC)cc(C(=O)OCCCCNC(=N)N)cc1OC`: the outcome in [4], in experiment [6], in experiment [1], in [3], in experiment [7] and in experiment [8] was Active. Besides, the result in [9], in [10], in experiment [11], in experiment [12], in [13] and in experiment [14] was Active. In addition, the result in experiment [15], in experiment [16], in experiment [21] and in experiment [22] was Active. Also, the inhibition result in [5] and in experiment [2] was “Active” in each case. In addition, the inhibition result in experiment [17] is “inactive”. For the same compound, the fold change (FC) in [18] came to 0.98; in experiment [19], 0.89; in experiment [20], 1.22.
`COc1cc(C(=O)OCCCCNC(=N)N)cc(OC)c1OC(=O)CCSSCCC(=O)Oc1c(OC)cc(C(=O)OCCCCNC(=N)N)cc1OC`: the result in [4] was Active. For the same compound, in [5], the inhibition entry was “Active”. Besides, in experiment [6], the outcome was inactive.
